In ChEMBL document CHEMBL1121502, “Antiallergy activity of 10-oxo-10-H-pyridazino[6,1-b]quinazoline-2-carboxylic acids” (1980) one finds inhibition in vivo and ED50 data, which are given here for 13 molecules.

Holding throughout (assay type): functional
For assay [1], the system named is Rattus norvegicus. Kind of assay: Antiallergic activity is evaluated for its ability to inhibit reaginic passive cutaneous anaphylaxis (PCA) in rats dosed at 0.5 mg/kg intravenously. The settings on record: route intravenous. A digest of the protocol:
(§1)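 Antiserum dilutions were injected intradermally at several back sites. 48 h later, rats were challenged i.v. with 1 mg ovalbumin in 1 mL saline containing 0.25% Evans blue. Diameter was plotted against relative antiserum concentration, and the least-squares line was extrapolated to zero antiserum. Groups of five animals were used.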

Assay [2] concerns Rattus norvegicus. As to the kind of experiment: Antiallergic activity is evaluated for its ability to inhibit reaginic passive cutaneous anaphylaxis (PCA) in rats dosed perorally. The settings on record: po. In short, it runs like this:
as §1

Assay [3] relates to Rattus norvegicus. Kind of assay: Antiallergic activity is evaluated for its ability to inhibit reaginic passive cutaneous anaphylaxis (PCA) in rats dosed intravenously. Particulars: iv. In short, it runs like this: as §1
Assay [4] deals with Rattus norvegicus. As to the kind of experiment: Antiallergic activity is evaluated for its ability to inhibit reaginic passive cutaneous anaphylaxis (PCA) in rats dosed at 5 mg/kg intravenously. Particulars: ip, in the assay text read “intraperitoneally” for “intravenously”. A digest of the protocol:
as §1

Assay [5] has as its system Rattus norvegicus. Kind of assay: Antiallergic activity is evaluated for its ability to inhibit reaginic passive cutaneous anaphylaxis (PCA) in rats dosed intravenously; Value ranges from 1-2. The settings on record: iv. A digest of the protocol: as §1
For assay [6], the system named is Rattus norvegicus. Kind of assay: Antiallergy activity is evaluated for its ability to inhibit passive cutaneous anaphylaxis (PCA) in rats, dosed perorally. The settings on record: po. A digest of the protocol:
as §1

On to `O=C(O)c1ccc2nc3ccccc3c(=O)n2n1`, for which the inhibition in vivo at 0.5 mg/kg in assay [1] is 76%.

With `O=C(O)c1ccc2nc3cc4ccccc4cc3c(=O)n2n1`, testing at 0.5 mg/kg in assay [1] gave an inhibition in vivo of 36%.

For the molecule `O=C(O)c1ccc2nc3ccc(Cl)cc3c(=O)n2n1`, the inhibition in vivo at 0.5 mg/kg in assay [1] turned out to be 91%.

Turning to `O=C1c2ccccc2S(=O)(=O)c2cc(-c3nn[nH]n3)ccc21` [DOXANTRAZOLE], the results for the 50% effective dose (ED50) in assay [2] and in assay [3] were 5 mg/kg and 1 mg/kg, respectively.

In assay [4], `O=C(O)c1ccc2c(=O)n3nc(Cl)ccc3nc2c1` showed an inhibition in vivo at 5 mg/kg of 0%.

Regarding `COC(=O)c1ccc2nc3ccc(Cl)nn3c(=O)c2c1`, in assay [4], the inhibition in vivo at 5 mg/kg is 6%.

`COc1ccc2nc3ccc(C(=O)O)nn3c(=O)c2c1` showed an inhibition in vivo at 0.5 mg/kg in assay [1] of 8%.

For the molecule `COC(=O)c1ccc2c(=O)n3nc(Cl)ccc3nc2c1`, testing at 5 mg/kg in assay [4] gave an inhibition in vivo of 0%.

In assay [1], `Cc1ccc2c(=O)n3nc(C(=O)O)ccc3nc2c1` had an inhibition in vivo at 0.5 mg/kg of 32%.

`O=C([O-])c1cc(=O)c2c(OCC(O)COc3cccc4oc(C(=O)[O-])cc(=O)c34)cccc2o1.[Na+].[Na+]` [CROMOLYN SODIUM] gave an ED50 in assay [5] of 1 mg/kg.

As to `Cc1ccc2nc3ccc(C(=O)O)cn3c(=O)c2c1`, the 50% effective dose (ED50) was determined as 0.7 mg/kg in assay [6] and 0.05 mg/kg in assay [3].

In turn, `O=C(O)c1ccc2nc3ccc(Cl)nn3c(=O)c2c1` had an inhibition in vivo at 5 mg/kg in assay [4] of 0%.

For `Cc1ccc2nc3ccc(C(=O)O)nn3c(=O)c2c1`, in assay [1], the inhibition in vivo at 0.5 mg/kg is 0%.

One may read the inhibition in vivo as how much of the control response was suppressed. As a reminder, the ED50 is the dose that gives a 50% effect, or the effect in half of the subjects. Higher therefore signals a need for a large dose.
